Bioassay records (PubChem)
Compounds with a hit are over-represented: about 2.5% of the library has one in this group of screens.
SIAE inh: human SIAE inhibition, primary screen; Q9HAT2; SIAE FP-Rh probe binding, fluorescence polarization; inhibition, % at 9.66 µM; hit rate 0.69% among 370,000;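 active = inhibition above a cutoff: mean of compounds within the control limits plus 3 SD of those, cut at about 17% in these data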;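 also: 0% = plate median of compound wells and 100% = probe without SIAE protein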
rCAG binder: r(CAG) repeat RNA binding. TO-PRO-1 dye displacement fluorescence. hit rate 1.3% among 370,000. inhibition, % at 3 µM;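 active = inhibition above the plate cutoff, the mean of all test compounds on that plate plus 3 SD, cut at about 35% in these data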;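 also: 0% = DMSO alone and 100% = 100 µM mitoxantrone as full dye displacement; higher means more dye released from RNA so lower well fluorescence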
TCR-CD3 inh: human TCR-CD3 binding inhibition. TAMRA-labeled TCR probe fluorescence, biochemical. AID 651800. hit rate 0.37% among 360,000. inhibition, % at 9.4 µM; in the data active = inhibition above about 19%;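 also: recombinant mutant TCR 2C K166C tagged with TAMRA read by polarization; 0% = receptor in buffer alone and 100% = receptor with positive control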
mABHD4 FP: inhibitors of mouse ABHD4; purified mABHD4, FP-Rh probe fluorescence polarization; inhibition, % at 8.92 µM; hit rate 0.54% among 370,000; AID 720543;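 active = inhibition exceeding the mean over every tested compound plus 3 SD, cut at about 30% in these data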;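 also: 0% = plate median of compound wells and 100% = S159A mutant with DMSO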
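Assay system: mABHD4 protein; medium: HEPES pH 7.0, NaCl, Pluronic buffer; dosing: 8.92 µM, single dose; schedule: 45 min + 60 min at 25 °C; signal: FP readout, ex 525 nm / em 598 nm; read-out: normalized percent inhibition of probe labeling; repeats: single replicate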
HTRA1 inhibitor: inhibitors of human serine peptidase HTRA1 | Q92743 | hit rate 0.5% among 340,000 | inhibition, % at 5.96 µM | recombinant HTRA1, FP-rhodamine activity-based probe, fluorescence polarization; in the data active = inhibition above about 36%;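 also: 0% = enzyme with DMSO and 100% = wells lacking enzyme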
Target sequence (Q92743 whole entry, looked up): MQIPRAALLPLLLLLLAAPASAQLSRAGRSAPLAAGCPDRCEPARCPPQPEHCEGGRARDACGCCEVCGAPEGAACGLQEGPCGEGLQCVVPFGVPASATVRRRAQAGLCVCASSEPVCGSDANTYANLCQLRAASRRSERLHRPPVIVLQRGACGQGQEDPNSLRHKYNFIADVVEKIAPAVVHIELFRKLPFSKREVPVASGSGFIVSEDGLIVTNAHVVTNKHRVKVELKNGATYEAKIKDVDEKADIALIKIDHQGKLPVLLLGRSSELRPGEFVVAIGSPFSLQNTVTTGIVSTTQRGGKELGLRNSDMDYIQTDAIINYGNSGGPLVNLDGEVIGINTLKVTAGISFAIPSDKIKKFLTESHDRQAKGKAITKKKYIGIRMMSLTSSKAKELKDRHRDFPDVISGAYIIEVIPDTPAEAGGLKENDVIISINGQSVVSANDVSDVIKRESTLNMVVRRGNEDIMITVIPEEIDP
HTRA1 inh conf: confirmation of human HTRA1 inhibitors; inhibition, % at 5.96 µM; hit rate 66% among 1,600; shares compounds with HTRA1 inhibitor; recombinant HTRA1, FP-rhodamine activity-based probe, fluorescence polarization;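 active = mean inhibition over three repeats above a set limit taken from the earlier primary screen, cut at about 37% in these data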;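 also: 0% = HTRA1 with DMSO and 100% = wells lacking HTRA1; inhibitors block probe binding so polarization drops and inhibition rises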
An asterisk follows results filed as active; nt = no result shown.

SMILES	SIAE inh	rCAG binder	TCR-CD3 inh	mABHD4 FP	HTRA1 inhibitor	HTRA1 inh conf
COc1ccc(NC(=O)CC2Nc3cccc4cccc(c34)NC2=O)cc1 (stereo unspecified)	2	7	3	18	52*	9
COc1ccc(CCNC(=O)CSc2nc3[nH]ncc3c(=O)n2-c2ccccc2Br)cc1OC	4	-4	5	-5	6	nt
Cn1c(=O)c2c(nc(CN3CCN(c4ccc(F)cc4)CC3)n2CCN2CCOCC2)n(C)c1=O	-1	-5	12	2	-4	nt
CN(/C=C/c1c([N+](=O)[O-])c(=O)n(C)c(=O)n1C)c1ccccc1	0	-5	-7	1	7	nt
CN(C)c1ccc(C2CC(c3cccc(NS(C)(=O)=O)c3)=NN2C(=O)c2ccccc2)cc1 (stereo unspecified)	3	9	0	-1	-1	nt
NC(=O)C1CCN(c2ccc(S(=O)(=O)N3CCC(Cc4ccccc4)CC3)cn2)CC1	-7	-1	-13	3	2	nt
CCCCC(=O)NC(c1ccc(C(C)C)cc1)c1ccc2cccnc2c1O (stereo unspecified)	9	3	-2	13	56*	53*
CCC(C)(C)C1CCC(=NNS(=O)(=O)c2ccc(C)c([N+](=O)[O-])c2)CC1 (stereo unspecified)	-3	7	2	3	2	nt
Cc1[nH]c2ccccc2c1/C=N/Nc1ccc([N+](=O)[O-])cc1S(=O)(=O)Nc1ccc(Cl)cc1	1	10	-3	-1	9	nt
O=C(O)CCNc1cc(N2CCN(C(=O)c3ccco3)CC2)c2noc3c2c1C(=O)c1ccccc1-3	30*	68*	34*	49*	46*	7
CC1(C(=O)NS(=O)(=O)c2cccc(F)c2)CCN1C(=O)Cc1ccccc1 (stereo unspecified)	6	4	1	4	nt	nt
COc1cc(NC(=O)c2ccccc2)c(OC)cc1Cl	8	1	-1	-1	-4	nt
CC1=C(SCc2ccccc2)C(=O)c2ccccc2C1=O	14	27	8	70*	42*	36*
CC1(C)CC[C@]2(C(=O)n3ccnc3)CC[C@]3(C)[C@H](C(=O)C=C4[C@@]5(C)C=C(C#N)C(=O)C(C)(C)[C@@H]5CC[C@]43C)[C@@H]2C1	-5	53*	1	7	-18	nt
COc1ccccc1N1CCN(C(=O)Cc2ccc(Cl)cc2)CC1	2	-6	-6	-7	11	nt
COc1ccc(C(=O)N(CCc2ccccc2)Cc2ccccc2)c(OC)n1	-1	-9	-2	4	-21	nt
CC(C)NC(=O)c1ccccc1S(=O)(=O)c1ccccc1C#N	-2	0	-3	10	4	nt
O=c1c2[nH]c3ccccc3c2ncn1CCC1=CCCCC1	2	-4	-7	1	0	nt
O=C1CCCC2=C1C(c1ccc(O)c(O)c1)Nc1ccc3ncccc3c12 (stereo unspecified)	-10	9	12	10	40*	67*
COc1cccc(N=C2NC(=O)/C(=C/c3cc([N+](=O)[O-])ccc3O)S2)c1	9	12	-1	8	-1	nt
COc1cnc(-c2ccccn2)nc1Oc1ccc(Cl)c2ccccc12	1	-3	4	-1	53*	54*
CCCC(=O)NC(c1ccccc1)c1ccc2cccnc2c1O (stereo unspecified)	17	6	-8	15	47*	45*
CCC(=O)NC(c1ccc(OC)cc1)c1cc(Cl)c2cccnc2c1O (stereo unspecified)	15	2	2	8	59*	73*
Oc1ccc(Br)cc1CNc1cccc2cccnc12	13	9	-5	21	45*	8
CCOc1ccc(CN2C(=O)c3ccccc3Sc3ccc(C(=O)NCCCN4CCOCC4)cc32)cc1	-6	3	-4	-1	-8	nt
SMILES	SIAE inh	rCAG binder	TCR-CD3 inh	mABHD4 FP	HTRA1 inhibitor	HTRA1 inh conf
CS(=O)(=O)N1N=C(c2ccccc2)CC1c1cccs1 (stereo unspecified)	1	-1	-7	5	-9	nt
CC(=O)NC(c1cc(Cl)c2cccnc2c1O)C(C)C (stereo unspecified)	3	4	0	14	53*	72*
Cc1ccc(NC(=S)N/N=C/c2ccc([N+](=O)[O-])s2)cc1	8	28	-9	3	59*	59*
O=C(NCCCN1CCCC1=O)c1ccc2c(=O)n(Cc3ccco3)c(=S)[nH]c2c1	3	1	7	-1	4	nt
CC(C)C(=O)NC(c1ccccc1)c1cc([N+](=O)[O-])c2cccnc2c1O (stereo unspecified)	5	15	-5	15	39*	46*
COc1cc(OC)cc(C(=O)Nc2nc3ccc(S(C)(=O)=O)cc3s2)c1	-20	4	1	-9	-6	nt
N=C1CCC(=N)c2c1c(O)c1ccccc1c2O	nt	nt	nt	nt	88*	110*
O=C(N/N=C/c1ccc(Cl)cc1Cl)c1cccc(N2CCCC2=O)c1	-8	2	2	-4	-1	nt
Cc1cc2cc(CNC(=S)Nc3ccc(OC(F)(F)F)cc3)ccc2n1C	1	24	6	15	41*	11
N/C(Cc1cccc2ccccc12)=N\OC(=O)c1ccc2c(c1)OCO2	3	4	-17	9	43*	-9
Cc1csc(Nc2cccc3ccccc23)n1	3	2	-3	6	1	nt
Nc1ccc(N2CCCCC2)cc1N1CCCCC1	6	11	0	23	51*	59*
CCOC(=O)C1C(=O)CC(C)(O)C(C(=O)OCC)C1c1ccc(F)cc1 (stereo unspecified)	5	-8	1	5	4	nt
C=CCn1c(=O)c2c(nc3n2CC(C)CN3c2cccc(OC)c2)n(C)c1=O (stereo unspecified)	4	0	-8	4	-1	nt
COc1cccc2c(N/N=C/c3ccc(O)c(O)c3)cc(C)nc12	-3	2	5	15	47*	77*
O=C(Cc1cccs1)Nc1cccc(-c2nc3cc4ccccc4cc3[nH]2)c1	-202	22	15	-180	-123	nt
O=C(C[n+]1ccc(CCSc2ccc(F)cc2)cc1)c1ccccc1	nt	nt	nt	nt	37*	60*
Oc1ccc(N=Nc2ccc3c(c2)OCCO3)c2ncccc12	14	9	2	23	58*	61*
CC(=O)c1cccc(NC(=O)C(C)OC(=O)CCN=C2NS(=O)(=O)c3ccccc32)c1 (stereo unspecified)	-2	1	0	6	90*	4
CC(C)[C@H](NC(=O)c1ccc(C(C)(C)C)cc1)C(=O)N1CCN(Cc2ccc3c(c2)OCO3)CC1	-5	2	2	3	-3	nt
CCCCCCN1C[C@@H](n2cc(COC(=O)c3ccccc3)nn2)[C@H](O)C[C@@H]1c1ccc(C)cc1	3	2	-5	6	-17	nt
CN(C(=O)CSc1nnnn1-c1ccc(Cl)cc1)C1CCS(=O)(=O)C1 (stereo unspecified)	5	3	4	-2	4	nt
O=[N+]([O-])c1ccc(N/N=C/c2cccc(O)c2O)cc1	12	20	-3	21	64*	46*
COC(=O)CCC(=O)OC1(C)C(=O)C2=CN(c3ccccc3)C(c3ccc(OC)cc3)=CC2=C(Br)C1=O (stereo unspecified)	8	18	3	23	47*	48*
